Article PMC9530962 (Redox Biology, 2022)
Where two headings read alike, the source gives them in different places. One block for each compound: values may come before it.

Tests used:
[1] = Aristolochic lactam; type: in vivo; details: rats, after oral gavage of AAI
[2] = tested on: NRK52E cells; type: cell-based
[3] = tested on: NRK52E cells; test: NRK52E cytotoxicity; type: cell-based; details: NRK52E
Summary of the method: (§1)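 NRK52E rat tubular epithelial cells were seeded at 8000 cells/well. Treatment was 24 h with AAI (0–80 μM) or LYC (0–40 μM), or AAI 40 μM with LYC 5 or 10 μM; drug went in by medium change at 40–50% density. CCK-8 (10% in serum-free DMEM) was added for 2 h at 37 °C and A450 read. Viability % = (OD sample − OD blank)/(OD control − OD blank) × 100. Morphology and confluence were viewed by light microscopy.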

[4] = tested on: Nrf2 antioxidant system, NF-κB signaling pathway and apoptosis-related genes in kidney; test: Nrf2 system, NF-κB pathway and apoptosis gene expression in kidneys of AAN mice; type: in vivo, C57BL/6 mice
[5] = tested on: TNF-α/NF-κB signaling pathway; type: cell-based; details: NRK52E
[6] = tested on: C57BL/6 mice with renal injury induced by aristolochic acid exposure; type: in vivo
[7] = tested on: C57BL/6 mice with renal injury induced by aristolochic acid exposure; test: Renal function, kidney injury markers and oxidative stress markers in AAN mice; type: in vivo; details: for Cr and BUN levels in the serum: mice
Summary of the method: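 C57BL/6 AAN model: AAI 10 mg/kg/day intragastric for 28 days, with LYC 5 or 20 mg/kg/day given separately. Blood was taken 24 h after the last dose and centrifuged at room temperature for serum. Serum creatinine and BUN were measured with commercial kits, and serum KIM-1 and NGAL by ELISA. MDA, SOD, T-AOC and GSH-PX were measured with commercial kits.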

[8] = tested on: C57BL/6 mice with renal injury induced by aristolochic acid exposure; test: AAN mouse model: body weight, kidney coefficient, HE/PAS histopathology; type: in vivo
Summary of the method: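 Male SPF C57BL/6 mice (6 weeks, 18–20 g) were acclimated for 1 week, then split into 5 groups (n = 6). Dosing was intragastric for 28 days, with vehicle 0.5% CMC. AAI 10 mg/kg/day was given at 13:00, and LYC 5 or 20 mg/kg/day at 08:00. Mice were killed 24 h after the last dose. Kidney coefficient = kidney/body weight. Kidney sections were stained with HE, PAS and Masson and scored for histopathology and tubular injury.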

[9] = type: in vivo, SD rats
Summary of the method: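 Male SD rats (8 weeks, 200 ± 20 g) were acclimated for 1 week. Each rat got one intragastric dose of AAI, alone or with lycopene; controls were n = 6. Three rats were killed at each time point: 0.25, 0.5, 1, 2, 4, 8, 12, 24 and 48 h. Kidney (0.3–1 g) was homogenized in normal saline at 1:3 (w:v), and AAI was measured by HPLC.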

[10] = oral gavage of lycopene; ref Previous studies; cited from earlier work
[11] = HPLC determination of lycopene content in rat kidney after oral gavage; type: in vivo, SD rats; details: rats
Summary of the method: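 Rats (male SD) got one intragastric dose of AAI plus lycopene, and three were killed per time point (0.25–48 h). For each sample, 0.5 g kidney was homogenized with 1 ml saline. Protein in 100 μL homogenate was precipitated with 100 μL absolute ethanol, then 200 μL n-hexane (0.01% BHT) was added. HPLC used a C18 column (150 × 4.6 mm, 5 μm) with methanol:acetonitrile:dichloromethane 50:33:17, detection at 472 nm, 25 °C.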

[12] = tested on: Nrf2-HO-1 antioxidant pathway; type: cell-based; details: NRK52E
[13] = NRK52E cytotoxicity; type: cell-based; details: rat, NRK52E renal tubular epithelial cells
Summary of the method: as §1

[14] = mice, AAN group (AAI 10 mg/kg/day, 28 days)

accumulation of ALI in the kidney after 2 h [1]: no accumulation
SMILES: COc1cccc2c1cc1c3c(cc4c(c32)OCO4)C(=O)N1 [ALI, Aristolochic lactam]

content of AAI in the kidney of rats fed with lycopene compared with AAI alone ([9]; AAI + lycopene vs AAI alone): no significant difference | time of highest lycopene content in the kidney [11]: 6 h | lycopene content in the kidney after 24 h ([11]; 24 h): ~0
SMILES: CC(C)=CCC/C(C)=C/C=C/C(C)=C/C=C/C(C)=C/C=C/C=C(C)/C=C/C=C(C)/C=C/C=C(\C)CCC=C(C)C [Lycopene]
expression of Bax, Cleaved-Caspase3, Cleaved-Caspase9, Bcl-2, Caspase-3, and Caspase-9 ([2]; AAI plus LYC intervention, Western-blot and RT-PCR): reversed the expression of these proteins | number of apoptotic cells ([2]; AAI plus LYC intervention, flow cytometry): significantly decreased | cellular mitochondrial damage ([2]; AAI plus LYC intervention, transmission electron microscopy): significantly reduced | cell viability ([3]; LYC 5 μM, 10 μM together with AAI, 24 h, dose-dependent): increased | expression of NF-κB-p65, TNF-α, IL-6, IL-10, IL-1β, IκB and IL-12 in the kidney ([4]; LYC intervention): reversed the expression of these genes in a dose-dependent manner | Nrf2, Keap-1, HO-1, NQO1, GSH-PX and SOD expression in the kidneys ([4]; lycopene treatment): reversed the expression of these proteins | NF-κB-P65 nuclear expression ([5]; AAI plus LYC intervention, immunofluorescence): significantly decreased | expression of NF-κB-p65, TNF-α, IL-6, IkB and IL-12 ([5]; AAI plus LYC treatment): reversed the expression of these proteins | expression of IL-1β in the cells ([5]; LYC treatment vs AAI group, immunofluorescence): significantly decreased | degree of renal fibrosis (MASSON staining) ([6]; AAN mice after LYC intervention): alleviated | expression of TNF-α, IL-6, IL-10 and IL-12 in the kidneys ([6]; AAN mice, LYC 5 and 20 mg/kg/d, Western-blot, RT-PCR, ELISA): reversed the expression of these genes in a dose-dependent manner | expression of AAI-induced lipid peroxidation product (MDA) ([7]; AAN mice): significantly decreased | expression of antioxidant enzyme systems (T-AOC, SOD, and GSH-PX) ([7]; AAN mice): increased | expression levels of KIM-1 and NGAL induced by AAI ([7]; AAN mice, serum, ELISA): significantly reduced | Cr and BUN levels in the serum ([7]; LYC group): significantly lower | damaged renal tissue (HE and PAS staining) ([8]; AAN mice after lycopene intervention): significant improvement | body weight ([8]; AAN mice, AL20 group (LYC 20 mg/kg/d + AAI 10 mg/kg/day, 28 days)): increased | renal tubular structure (HE and PAS staining) ([8]; mice, LYC group (LYC 20 mg/kg/d alone)): intact without signs of lesions | time at which lycopene is most abundant in the kidney [10]: 6 to 8 h | Nrf2 intranuclear expression ([12]; AAI plus LYC intervention, dose-dependent): significant increase | content of ROS ([12]; AAI plus LYC intervention, dose-dependent, DCFH-DA): significant decrease

SMILES: Cc1ccccc1C(=O)N1CCc2cc(-c3nc(NC(=O)Cc4ccc5c(c4)OCO5)sc3C)ccc21 [ML385]
effect of LYC on apoptosis (DAPI staining) after the addition of ML385 ([2]; AAI, LYC, ML385): the effect of LYC was inhibited | effect of LYC on NF-κB, TNF-α, Bax, Cleaved-Caspase-3 and BCL-2 expression when ML385 was added ([5]; ML385 5 μM, AAI 40 μM, LYC): significantly reduced or even ineffective

SMILES: CC(=O)O[C@@H]1CC[C@@]2(C)[C@@H](CC[C@]3(C)[C@@H]2C(=O)C=C2[C@@H]4[C@@H](C)[C@H](C)CC[C@]4(C)CC[C@]23C)[C@@]1(C)C(=O)O [AKBA, Acetyl-11-keto-β-boswellic acid]
expression of Bcl-2 ([5]; AKBA 40 μM, AAI 40 μM): increased | expression of NF-κB, TNF-α, Bax, Cleaved-Caspase3 ([5]; AKBA 40 μM, AAI 40 μM): decreased | content of ROS in the cells ([12]; AKBA 40 μM, AAI 40 μM): decreased | expression of Nrf2, keap-1, HO-1, NQO1 ([12]; AKBA 40 μM, AAI 40 μM): increased

SMILES: COc1cccc2c1cc([N+](=O)[O-])c1c(C(=O)O)cc3c(c12)OCO3 [AAI, Aristolochic acid A]
number of apoptotic cells (early and late) ([2]; AAI group vs control, flow cytometry): significantly increased | viability at 24 h, 40 μM [13]: 60% | degree of cell fusion ([3]; AAI group, light microscopy): about 50% | expression of NF-κB-p65, TNF-α, and IL-6 ([5]; AAI group vs control): increased | NF-κB-P65 nuclear expression ([5]; AAI group, immunofluorescence): significantly increased | renal interstitium fibrosis (MASSON staining) ([6]; mice, AAN group vs control): severely fibrotic | expression of IL-12 in the kidneys ([6]; model mice vs control): decreased | expression of TNF-α, IL-6, IL-10 in the kidneys ([6]; model mice vs control): increased | Cr and BUN levels in the serum ([7]; AAN group vs control): significantly higher | contents of CR and BUN in the serum (preliminary experiment) ([8]; mice, AAI 10 mg/kg/day, vs normal control): significantly increased | body weight [8, 14]: significantly reduced | scores of renal histopathology and tubular injury [8, 14]: significantly increased | renal index ([8]; mice, AAN group (AAI 10 mg/kg/day, 28 days) vs control): significantly lower | AA-I contents in kidney ([9]; rats, Group AAI + LYC, 15min after intragastric administration): 0 | AA-I contents in kidney ([9]; rats, Group AAI + LYC, 30min): 7.955 ± 0.8107 | AA-I contents in kidney ([9]; rats, Group AAI + LYC, 1h): 0 | AA-I contents in kidney ([9]; rats, Group AAI + LYC, 2h): 1.516 ± 0.1493 | AA-I contents in kidney ([9]; rats, Group AAI + LYC, 4h): 0 | AA-I contents in kidney ([9]; rats, Group AAI + LYC, 8h): 0 | AA-I contents in kidney ([9]; rats, Group AAI + LYC, 12h): 0 | AA-I contents in kidney ([9]; rats, Group AAI + LYC, 24h): 0 | AA-I contents in kidney ([9]; rats, Group AAI + LYC, 48h): 0 | AA-I contents in kidney ([9]; rats, Group AAI, 15min after intragastric administration): 0 | AA-I contents in kidney ([9]; rats, Group AAI, 30min): 8.546 ± 1.478 | AA-I contents in kidney ([9]; rats, Group AAI, 1h): 0 | AA-I contents in kidney ([9]; rats, Group AAI, 2h): 1.616 ± 0.04743 | AA-I contents in kidney ([9]; rats, Group AAI, 4h): 0 | AA-I contents in kidney ([9]; rats, Group AAI, 8h): 0 | AA-I contents in kidney ([9]; rats, Group AAI, 12h): 0 | AA-I contents in kidney ([9]; rats, Group AAI, 24h): 0 | AA-I contents in kidney ([9]; rats, Group AAI, 48h): 0 | time after feeding at which AAI has been metabolized completely in the kidney ([9]; rats, oral gavage of AAI): 2 h | expression of Nrf2, Keap-1, HO-1, NQO1, GSH-PX, and SOD ([12]; AAI exposure vs control): decreased | content of ROS ([12]; AAI group vs control): increased
